Data taken from ChEMBL document CHEMBL4028905, “A Unique Approach to Design Potent and Selective Cyclic Adenosine Monophosphate Response Element Binding Protein, Binding Protein (CBP) Inhibitors” (J Med Chem, 2017).
Active and inactive are the calls of the source. The calls are words filed in the database; no cut-off is given here.

Assays:
[1] = molecular target: CREB-binding protein/Histone acetyltransferase p300 (Homo sapiens, UniProt Q09472+Q92793); assay: Inhibition of P300/CBP in human MV4-11 cells assessed as reduction in MYC expression after 4 hrs by luminescence based assay; format: cell-based
How it was run: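 MV-4-11 cells plated at 10,000 per well in RPMI1640 with 10% FBS and 2 mM L-glutamine. Compounds added in DMSO at a final 0.1% and incubated 4 h at 37 °C before MYC expression read-out; EC50 derived.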

[2] = Intrinsic clearance in human liver microsomes at 1 uM in presence of NADPH by LC-MS/MS analysis; format: ADME, microsome; settings: read-out: CLH
CREB-binding protein [3] = molecular target: T1, CREB-binding protein (Homo sapiens, UniProt Q92793); assay: Inhibition of His tagged recombinant CBP (unknown origin) by TR-FRET assay
How it was run: (§1)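 Recombinant His-tagged bromodomains purified by Ni affinity, tag removed with thrombin, checked by mass spectrometry. Assay is TR-FRET competition against a biotinylated small-molecule ligand. Normalized inhibition vs concentration fit to 4-parameter Hill equation; […] for optimization.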
Target sequence in this assay (Q92793 whole entry): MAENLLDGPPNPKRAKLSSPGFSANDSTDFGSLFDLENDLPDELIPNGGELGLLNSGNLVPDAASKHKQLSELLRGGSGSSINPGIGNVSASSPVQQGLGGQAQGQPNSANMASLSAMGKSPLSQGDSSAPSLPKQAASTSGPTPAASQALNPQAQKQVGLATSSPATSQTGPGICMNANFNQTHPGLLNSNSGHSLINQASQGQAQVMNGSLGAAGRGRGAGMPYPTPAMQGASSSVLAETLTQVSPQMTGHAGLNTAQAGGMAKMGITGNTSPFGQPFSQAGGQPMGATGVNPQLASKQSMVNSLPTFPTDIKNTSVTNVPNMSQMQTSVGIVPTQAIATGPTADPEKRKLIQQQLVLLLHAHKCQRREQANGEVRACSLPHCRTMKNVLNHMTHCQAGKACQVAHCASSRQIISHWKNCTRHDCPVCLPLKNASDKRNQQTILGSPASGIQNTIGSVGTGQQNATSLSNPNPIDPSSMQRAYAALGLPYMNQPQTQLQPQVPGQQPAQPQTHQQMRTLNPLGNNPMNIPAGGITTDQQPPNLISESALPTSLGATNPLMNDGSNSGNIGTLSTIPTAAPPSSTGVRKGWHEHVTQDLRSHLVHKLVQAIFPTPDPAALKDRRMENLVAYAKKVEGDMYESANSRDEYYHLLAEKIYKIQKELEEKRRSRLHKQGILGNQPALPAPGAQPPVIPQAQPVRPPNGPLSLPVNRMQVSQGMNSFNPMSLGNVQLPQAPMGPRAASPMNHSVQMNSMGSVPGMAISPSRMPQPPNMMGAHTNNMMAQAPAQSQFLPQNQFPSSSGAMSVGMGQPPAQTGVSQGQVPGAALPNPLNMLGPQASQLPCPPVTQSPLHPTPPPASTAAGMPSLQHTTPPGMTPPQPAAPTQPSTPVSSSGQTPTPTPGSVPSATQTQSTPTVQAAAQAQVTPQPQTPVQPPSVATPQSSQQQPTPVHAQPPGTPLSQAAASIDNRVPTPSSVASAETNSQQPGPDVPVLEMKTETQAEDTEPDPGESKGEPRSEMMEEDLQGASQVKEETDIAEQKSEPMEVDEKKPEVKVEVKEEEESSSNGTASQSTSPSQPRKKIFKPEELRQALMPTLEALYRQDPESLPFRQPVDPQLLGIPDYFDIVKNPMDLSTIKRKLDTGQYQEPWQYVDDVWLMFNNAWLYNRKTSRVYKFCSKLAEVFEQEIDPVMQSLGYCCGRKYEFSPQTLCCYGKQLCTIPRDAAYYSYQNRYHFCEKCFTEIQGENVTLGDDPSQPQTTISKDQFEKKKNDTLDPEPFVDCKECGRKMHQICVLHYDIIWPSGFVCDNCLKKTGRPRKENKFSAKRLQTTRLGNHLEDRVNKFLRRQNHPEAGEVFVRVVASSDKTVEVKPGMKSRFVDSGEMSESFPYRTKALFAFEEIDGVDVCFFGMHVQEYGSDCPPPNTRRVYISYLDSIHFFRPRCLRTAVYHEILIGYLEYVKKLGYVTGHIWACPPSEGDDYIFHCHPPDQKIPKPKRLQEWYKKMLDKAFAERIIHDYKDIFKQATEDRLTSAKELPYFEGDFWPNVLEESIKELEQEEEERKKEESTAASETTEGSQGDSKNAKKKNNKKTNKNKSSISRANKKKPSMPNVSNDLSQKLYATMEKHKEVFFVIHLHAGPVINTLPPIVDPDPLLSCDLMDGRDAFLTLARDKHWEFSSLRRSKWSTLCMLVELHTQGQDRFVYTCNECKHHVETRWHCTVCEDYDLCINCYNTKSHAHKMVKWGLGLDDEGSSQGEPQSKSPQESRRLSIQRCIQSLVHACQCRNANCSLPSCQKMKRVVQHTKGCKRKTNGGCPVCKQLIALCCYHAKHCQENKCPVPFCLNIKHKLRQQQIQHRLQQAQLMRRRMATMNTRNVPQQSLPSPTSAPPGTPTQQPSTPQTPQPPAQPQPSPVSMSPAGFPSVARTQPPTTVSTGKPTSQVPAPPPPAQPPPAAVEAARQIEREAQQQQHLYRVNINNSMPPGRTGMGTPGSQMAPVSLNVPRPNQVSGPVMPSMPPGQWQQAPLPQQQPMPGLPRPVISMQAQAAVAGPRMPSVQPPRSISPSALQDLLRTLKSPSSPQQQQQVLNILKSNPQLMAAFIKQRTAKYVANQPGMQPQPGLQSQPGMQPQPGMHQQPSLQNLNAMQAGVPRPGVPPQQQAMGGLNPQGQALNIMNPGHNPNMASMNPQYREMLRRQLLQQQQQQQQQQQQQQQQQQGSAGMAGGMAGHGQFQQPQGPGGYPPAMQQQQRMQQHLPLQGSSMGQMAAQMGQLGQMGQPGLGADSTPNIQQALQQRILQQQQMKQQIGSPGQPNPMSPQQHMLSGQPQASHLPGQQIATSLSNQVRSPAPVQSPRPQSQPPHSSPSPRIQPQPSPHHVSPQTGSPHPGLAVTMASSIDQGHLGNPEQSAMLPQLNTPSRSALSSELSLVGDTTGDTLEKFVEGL

[4] = Intrinsic clearance in mouse liver microsomes at 1 uM in presence of NADPH by LC-MS/MS analysis; format: ADME, microsome; settings: read-out: CLH
Homo sapiens [5] = organism: Homo sapiens; assay: Selectivity ratio of IC50 for His tagged recombinant BRD4 bromodomain 1 (unknown origin) to IC50 for His tagged recombinant CBP (unknown origin)
[6] = molecular target: Bromodomain-containing protein 4 (Homo sapiens, UniProt O60885); assay: Inhibition of His tagged recombinant BRD4 bromodomain 1 (unknown origin) by TR-FRET assay; how it was run: as §1
[7] = Intrinsic clearance in rat liver microsomes at 1 uM in presence of NADPH by LC-MS/MS analysis; format: ADME, microsome; settings: read-out: CLH
Homo sapiens [8] = organism: Homo sapiens; assay: Selectivity ratio of IC50 for His tagged recombinant CBP (unknown origin) to IC50 for His tagged recombinant BRD4 bromodomain 1 (unknown origin)
CREB-binding protein [9] = molecular target: T1, CREB-binding protein; assay: Inhibition of His tagged recombinant CBP (unknown origin) at 50 uM by HTS assay
How it was run: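 HTS TR-FRET competition of biotinylated ligand binding to recombinant His-tagged CBP bromodomain (tag thrombin-cleaved after Ni affinity). Highest concentration tested 50 μM. IC50 from 4-parameter Hill fit of normalized inhibition, reported as geometric mean of 2–8 replicates.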
Target sequence in this assay (Q92793 2-2442 limits assumed): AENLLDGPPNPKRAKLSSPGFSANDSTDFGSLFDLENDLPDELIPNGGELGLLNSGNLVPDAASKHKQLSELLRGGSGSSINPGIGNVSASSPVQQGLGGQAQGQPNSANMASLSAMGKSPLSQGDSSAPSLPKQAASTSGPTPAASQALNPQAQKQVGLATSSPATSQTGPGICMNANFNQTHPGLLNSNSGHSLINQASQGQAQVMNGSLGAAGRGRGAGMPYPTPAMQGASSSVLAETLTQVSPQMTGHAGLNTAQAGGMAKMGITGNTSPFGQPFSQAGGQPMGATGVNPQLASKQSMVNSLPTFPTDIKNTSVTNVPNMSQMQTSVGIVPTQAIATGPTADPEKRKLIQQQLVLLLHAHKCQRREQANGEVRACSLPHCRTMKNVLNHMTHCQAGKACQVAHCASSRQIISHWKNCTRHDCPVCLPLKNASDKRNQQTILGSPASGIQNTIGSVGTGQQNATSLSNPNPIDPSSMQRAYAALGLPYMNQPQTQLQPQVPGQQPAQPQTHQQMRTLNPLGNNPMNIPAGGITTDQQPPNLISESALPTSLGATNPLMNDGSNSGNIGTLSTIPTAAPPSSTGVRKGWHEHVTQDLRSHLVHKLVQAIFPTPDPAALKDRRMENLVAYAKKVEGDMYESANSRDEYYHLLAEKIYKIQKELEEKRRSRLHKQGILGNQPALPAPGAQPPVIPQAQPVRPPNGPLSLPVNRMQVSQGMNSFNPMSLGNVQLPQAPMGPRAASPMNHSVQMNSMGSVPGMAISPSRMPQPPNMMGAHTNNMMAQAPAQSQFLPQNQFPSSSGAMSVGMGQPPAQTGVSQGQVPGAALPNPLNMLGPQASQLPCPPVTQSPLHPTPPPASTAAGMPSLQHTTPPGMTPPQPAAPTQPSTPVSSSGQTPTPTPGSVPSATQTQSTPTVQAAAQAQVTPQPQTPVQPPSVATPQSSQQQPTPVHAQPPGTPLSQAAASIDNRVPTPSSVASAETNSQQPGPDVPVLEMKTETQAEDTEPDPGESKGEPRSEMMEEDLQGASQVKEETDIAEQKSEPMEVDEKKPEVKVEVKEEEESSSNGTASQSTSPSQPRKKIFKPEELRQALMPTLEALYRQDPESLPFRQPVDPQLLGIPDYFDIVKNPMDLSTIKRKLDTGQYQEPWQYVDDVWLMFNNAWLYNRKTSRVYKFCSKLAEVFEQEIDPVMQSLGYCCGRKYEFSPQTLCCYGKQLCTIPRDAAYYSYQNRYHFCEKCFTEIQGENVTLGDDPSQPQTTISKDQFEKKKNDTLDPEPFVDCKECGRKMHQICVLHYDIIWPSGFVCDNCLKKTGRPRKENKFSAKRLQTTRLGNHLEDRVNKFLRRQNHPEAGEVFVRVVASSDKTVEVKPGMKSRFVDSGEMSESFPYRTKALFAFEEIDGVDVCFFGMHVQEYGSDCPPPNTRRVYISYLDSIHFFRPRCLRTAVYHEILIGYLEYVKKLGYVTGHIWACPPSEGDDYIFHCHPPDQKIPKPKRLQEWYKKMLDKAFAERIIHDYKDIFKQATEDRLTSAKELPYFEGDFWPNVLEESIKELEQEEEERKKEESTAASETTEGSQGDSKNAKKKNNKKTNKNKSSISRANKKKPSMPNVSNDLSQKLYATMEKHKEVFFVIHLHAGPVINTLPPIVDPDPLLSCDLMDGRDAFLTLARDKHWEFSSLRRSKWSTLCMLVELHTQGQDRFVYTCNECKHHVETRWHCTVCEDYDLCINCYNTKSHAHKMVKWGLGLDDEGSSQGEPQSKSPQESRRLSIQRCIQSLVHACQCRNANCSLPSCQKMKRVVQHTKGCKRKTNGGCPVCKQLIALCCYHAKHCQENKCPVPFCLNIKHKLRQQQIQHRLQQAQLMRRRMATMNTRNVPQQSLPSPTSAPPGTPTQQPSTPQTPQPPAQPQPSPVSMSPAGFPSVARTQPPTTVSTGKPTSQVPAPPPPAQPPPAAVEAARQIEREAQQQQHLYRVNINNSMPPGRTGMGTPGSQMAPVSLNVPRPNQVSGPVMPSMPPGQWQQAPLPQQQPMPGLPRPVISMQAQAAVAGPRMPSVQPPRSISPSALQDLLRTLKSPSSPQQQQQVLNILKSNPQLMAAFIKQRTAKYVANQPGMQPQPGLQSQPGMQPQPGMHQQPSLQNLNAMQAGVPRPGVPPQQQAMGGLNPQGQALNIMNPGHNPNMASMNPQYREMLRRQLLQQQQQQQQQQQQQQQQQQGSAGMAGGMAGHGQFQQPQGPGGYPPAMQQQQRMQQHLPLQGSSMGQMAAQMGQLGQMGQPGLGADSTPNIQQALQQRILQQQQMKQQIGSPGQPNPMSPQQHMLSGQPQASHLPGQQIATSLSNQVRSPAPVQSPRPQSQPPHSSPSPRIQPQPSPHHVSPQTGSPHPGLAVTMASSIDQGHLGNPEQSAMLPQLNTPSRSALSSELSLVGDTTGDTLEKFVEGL

[10] = molecular target: T2, Bromodomain-containing protein 9 (Homo sapiens, UniProt Q9H8M2); assay: Inhibition of His tagged recombinant BRD9 (unknown origin) by TR-FRET assay; how it was run: as §1
T2 sequence (Q9H8M2 whole entry): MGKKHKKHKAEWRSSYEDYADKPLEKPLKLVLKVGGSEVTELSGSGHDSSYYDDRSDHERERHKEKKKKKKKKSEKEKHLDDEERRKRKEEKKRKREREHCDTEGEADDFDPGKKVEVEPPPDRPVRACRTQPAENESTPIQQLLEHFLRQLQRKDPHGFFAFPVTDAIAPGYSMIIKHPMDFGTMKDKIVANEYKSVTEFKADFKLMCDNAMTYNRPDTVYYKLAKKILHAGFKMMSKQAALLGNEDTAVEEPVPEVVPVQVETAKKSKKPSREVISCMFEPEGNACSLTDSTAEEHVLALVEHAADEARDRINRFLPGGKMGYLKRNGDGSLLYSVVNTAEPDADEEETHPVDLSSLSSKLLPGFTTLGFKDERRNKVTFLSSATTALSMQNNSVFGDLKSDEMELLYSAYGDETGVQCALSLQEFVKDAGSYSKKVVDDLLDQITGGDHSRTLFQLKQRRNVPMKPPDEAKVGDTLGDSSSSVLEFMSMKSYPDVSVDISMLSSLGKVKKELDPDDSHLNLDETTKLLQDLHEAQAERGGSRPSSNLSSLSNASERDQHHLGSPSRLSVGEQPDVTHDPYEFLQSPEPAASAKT

[11] = molecular target: Chromatin remodeling regulator CECR2 (Homo sapiens, UniProt Q9BXF3); assay: Inhibition of His tagged recombinant CECR2 (unknown origin) by TR-FRET assay; how it was run: as §1

SMILES	IC50 (CREB-binding protein [3])	Ratio IC50 (Homo sapiens [5])	IC50 [6]	also measured
Cn1cc(-c2cc3c(cc2C(F)F)N(c2cc(N4CCOCC4)c4c(c2)n(C)c(=O)n4C)CCC3)cn1	0.0036 µM	310	1.1 µM	EC50 [1]: 0.012 µM; CLint scaled at 1 µM [2]: 15 mL/min/kg; CLint scaled at 1 µM [4]: 48 mL/min/kg; CLint scaled at 1 µM [7]: 23 mL/min/kg
CCC(=O)N1CCOc2c(cc(-c3ccc(OC)c(OC)c3)cc2OC[C@H]2CCCN(C)C2)C1	–	34	–	–
Cc1ccc(S(=O)(=O)Nc2ccc3c(c2)CCC(=O)N3C)s1	23 µM	0.23	5.2 µM	Ratio IC50 (Homo sapiens [8]): 4.4
C[C@@H]1CC(=O)Nc2cccc(-c3ccc4c(c3)c(-c3cnn(C)c3)nn4C)c2N1	–	370	–	–
Cn1cc(-c2cc3c(cc2C(F)F)N(c2ccc4c(c2)n(C)c(=O)n4C)CCC3)cn1	0.02 µM	210	4.1 µM	EC50 [1]: 1 µM; CLint scaled at 1 µM [2]: 16 mL/min/kg; CLint scaled at 1 µM [4]: 61 mL/min/kg; CLint scaled at 1 µM [7]: 38 mL/min/kg
CC(=O)N1CCc2c(cc(-c3cccc(Cl)c3)c(=O)n2CC2CC2)C1	0.54 µM	96	52 µM	–
CNC(=O)Nc1cc(OC)cc(N2CCCc3cc(-c4cnn(C)c4)c(C(F)F)cc32)n1	–	> 170	> 20 µM	–
CNC(=O)N1CCOc2ccc(N3CCCc4cc(-c5cnn(C)c5)c(C(F)F)cc43)cc2C1	0.013 µM	570	7.4 µM	–
CN1C(=O)CCc2ccc(N3CCCc4cc(-c5cnn(C)c5)c(C(F)F)cc43)cc21	0.038 µM	> 530	> 20 µM	–
CNC(=O)c1c[nH]c2ccc(N3CCCc4cc(-c5cnn(C)c5)c(C(F)F)cc43)cc12	0.0095 µM	1300	12 µM	EC50 [1]: 2.2 µM; CLint scaled at 1 µM [2]: 13 mL/min/kg; CLint scaled at 1 µM [4]: 47 mL/min/kg; CLint scaled at 1 µM [7]: 20 mL/min/kg
CC(=O)N1CCCc2cc(N3CCCc4cc(-c5cnn(C)c5)c(C(F)F)cc43)ccc21	0.45 µM	> 15	6.9 µM	–
CNC(=O)c1c[nH]c2cnc(N3CCCc4cc(-c5cnn(C)c5)c(C(F)F)cc43)cc12	–	780	3.9 µM	EC50 [1]: 0.36 µM; CLint scaled at 1 µM [2]: 6.9 mL/min/kg; CLint scaled at 1 µM [4]: 39 mL/min/kg; CLint scaled at 1 µM [7]: 17 mL/min/kg
Cn1c(=O)sc2cc(N)ccc21	> 100 µM	–	> 100 µM	inhibition (CREB-binding protein [9]): Active
CC(=O)N1CCc2c(cc(N3CCCc4cc(-c5cnn(C)c5)c(C(F)F)cc43)c(=O)n2C)C1	–	> 430	> 20 µM	–
C[C@H]1Nc2c(cccc2N2CCCc3cc(-c4cnn(C)c4)c(C(F)F)cc32)NC1=O	–	–	> 20 µM	–
CCOC(=O)c1cnc2ccc(C(=O)OC)cc2c1Nc1cccc(C(=O)O)c1	0.23 µM	> 87	> 20 µM	–
CNC(=O)c1cnn2c(C3CCCN3)ccnc12 (stereo not given)	32 µM	> 2.6	> 84 µM	–
COc1cccc2c1N(CCCNC(=O)c1cccc3c1N[C@H](C)C(=O)N3)CCC2	–	22	13 µM	–
CCC(=O)N1CCCc2cc(NS(=O)(=O)c3ccc(F)cc3C)ccc21	3 µM	25	74 µM	–
CNC(=O)c1ccc2nccc(N3CCCc4cc(-c5cnn(C)c5)c(C(F)F)cc43)c2c1	–	> 590	> 20 µM	–
CNC(=O)Nc1cc(OC)cc(NC(=O)NS(=O)(=O)c2cc(C)c(CCOC)s2)n1	0.27 µM	> 74	> 20 µM	–
C[C@@H]1CC(=O)Nc2cccc(N3CCCc4cc(-c5cnn(C)c5)c(C(F)F)cc43)c2N1	0.0034 µM	1300	4.5 µM	IC50 [10]: > 20 µM; IC50 [11]: > 20 µM
Cn1cc(-c2cc3c(cc2C(F)F)N(c2ccc4sc(=O)n(C)c4c2)CCC3)cn1	–	–	18 µM	CLint scaled at 1 µM [2]: 17 mL/min/kg; CLint scaled at 1 µM [4]: 71 mL/min/kg; CLint scaled at 1 µM [7]: 39 mL/min/kg
CNC(=O)c1cnn2ccc(N3CCCc4cc(-c5cnn(C)c5)c(C(F)F)cc43)nc12	1.4 µM	> 14	> 20 µM	–
COC(=O)c1c[nH]c2ccccc12	99 µM	> 1	> 100 µM	inhibition (CREB-binding protein [9]): Active
